Screening results as filed in PubChem.
This is a sample that favours compounds with a hit; in the whole collection about 1.9% have one here.
CHRM4 PAM: CHRM4 positive allosteric modulation; P08173; CHO-K1 hM4/Gqi5, Fluo-8 calcium fluorescence, ACh EC20; 0% = ACh EC20, 100% = maximal ACh; activation, % at 3 µM; 360,000 compounds, 0.4% hits; AID 624126;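 active = activation above its plate's cutoff, the mean activation of sample wells plus 3 SD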
Target sequence (P08173 whole entry, looked up): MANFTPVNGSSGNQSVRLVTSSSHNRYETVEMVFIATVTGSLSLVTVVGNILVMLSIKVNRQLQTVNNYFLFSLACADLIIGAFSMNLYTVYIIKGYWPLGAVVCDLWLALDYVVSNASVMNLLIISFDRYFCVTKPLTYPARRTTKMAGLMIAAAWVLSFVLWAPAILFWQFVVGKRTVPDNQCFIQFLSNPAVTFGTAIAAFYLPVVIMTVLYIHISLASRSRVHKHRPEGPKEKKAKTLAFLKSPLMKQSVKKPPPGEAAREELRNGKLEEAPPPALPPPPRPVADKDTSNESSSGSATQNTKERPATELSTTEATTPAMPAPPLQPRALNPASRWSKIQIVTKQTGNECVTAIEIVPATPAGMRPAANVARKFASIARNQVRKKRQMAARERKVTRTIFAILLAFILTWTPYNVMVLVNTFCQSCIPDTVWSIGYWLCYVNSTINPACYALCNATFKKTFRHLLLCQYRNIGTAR
M5 antag: blocks acetylcholine activation of human M5 receptor; CHO-hM5 cells, Fluo-8 calcium fluorescence, ACh EC80; inhibition, % at 3 µM; 360,000 compounds, 0.59% hits; AID 624040;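 active = inhibition above a per-plate cutoff, the mean of that plate's test compounds plus 3 SD, cut at about 27% in these data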
CHRM4 antagonist: antagonists of human muscarinic M4 receptor (CHRM4). CHO-hM4 cells, ACh EC80, Fluo-8 calcium fluorescence. AID 624125. 360,000 compounds, 0.73% hits. P08173. inhibition, % at 3 µM;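 active = inhibition above its plate's cutoff, the mean inhibition of sample wells plus 3 SD, cut at about 27% in these data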
M5 ag: CHRM5 agonism in calcium assay. activation, % at 3 µM. 360,000 compounds, 0.19% hits. CHO-K1 hM5 cells, Fluo-8 calcium fluorescence; 0% DMSO wells, 100% maximal acetylcholine response. P08912;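 active = activation above the run's mean over test compounds plus 3 SD, cut at about 23% in these data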;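 also: signal is peak over basal fluorescence ratio across the kinetic read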
M4 ag: agonists of human muscarinic M4 receptor (CHRM4) | P08173 | CHO-K1 hM4/Gqi5, Fluo-8 calcium fluorescence; vehicle 0%, full acetylcholine response 100% | activation, % at 3 µM | 360,000 compounds, 0.14% hits;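 active = activation above the run mean over all test wells plus 3 SD, cut at about 32% in these data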;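 also: peak over basal fluorescence ratio per well then scaled between controls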
CHRM5 PAM: potentiates acetylcholine response at human M5 receptor. AID 624038. CHO-K1 hM5, Fluo-8 calcium, ACh EC20 PAM; 0% = ACh EC20, 100% = ACh EC100. 360,000 compounds, 0.3% hits. P08912. activation, % at 3 µM;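 active = activation above the run cutoff, the mean activation of all test compounds plus 3 SD, cut at about 18% in these data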
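system = human M5 receptor in CHO-K1 cells | reagent = EC20 acetylcholine as agonist stimulus | compound dosing = single-point, 3 µM nominal | incubation = Fluo-8 loading 80 min at 37 °C plus 30 min room temperature | detection = Fluo-8 calcium dye fluorescence, kinetic read | benchmarks = low control EC20 acetylcholine (0%), high control EC100 acetylcholine (100%)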
Of the large screens only hits and unclear results are named; the others gave an inactive call.

O=C(O)c1cccc(Br)c1	none
CCN(Cc1ccccc1)S(=O)(=O)c1ccc(C(=O)N(CCCN(C)C)c2nc3c(C)c(C)ccc3s2)cc1	none
COc1ccccc1CCn1cc(C#N)c(=O)[nH]c1=O	CHRM4 antagonist 99.7
FC(F)Oc1ccc(NC(=S)NC2CCSc3ccccc32)cc1 (stereo not drawn)	M5 antag 43.1, CHRM4 antagonist 59.8
O=C(Nc1ccc(N2CCOCC2)cc1)Nc1ccc(Cl)c(Cl)c1	M5 antag 39, CHRM4 antagonist 48, M4 ag 43
Cc1sc2ncn3c(C)nnc3c2c1C	CHRM4 PAM 18.9
O=C(NCc1cccnc1)c1cccc2c1C(=O)N(Cc1cccnc1)C2	CHRM5 PAM 19
COc1ccc(C(=O)NCc2ccc(F)cc2)cc1S(=O)(=O)N1CCCC1	none
CC(C)N1CN(c2ccccc2)C(=S)N(c2ccccc2)C1	CHRM4 PAM 18
COc1ccccc1NS(=O)(=O)c1cccc(C(=O)NCC(c2cccs2)N2CCOCC2)c1 (stereo not drawn)	none
CCOc1cc(N2CCOCC2)c(OCC)cc1NC(=O)COC(=O)COc1ccc(C#N)cc1	none
c1ccc(-c2cncnc2)cc1	CHRM5 PAM 20
CC1CCCCC12NC(=O)N(CC(=O)NCCc1ccc(F)cc1)C2=O (stereo not drawn)	none
CCOc1cc(/C=C2\CCC/C(=C\c3cc(Cl)c(O)c(OCC)c3)C2=O)cc(Cl)c1O	CHRM4 antagonist 47
CCOC(=O)CCc1c(C)c2ccc(OC3CCCCC3=O)cc2oc1=O (stereo not drawn)	CHRM4 antagonist 34
COc1cc(NC(=O)Nc2cccn3nc(COCCO)nc23)cc(OC)c1OC	none
CCOC(=O)/C(C#N)=N/Nc1ccc(S(=O)(=O)N2CCc3ccccc32)cc1	M5 antag 27.2
COc1cc(/C=C2/CC/C(=C/c3ccc(O)c(OC)c3)C2=O)ccc1O	M5 antag 36, M5 ag 25
CCCc1cc(C(=O)NNC(=S)NCc2ccccc2)cs1	none
COc1ccccc1C(=O)N/C(=C\c1cn(S(=O)(=O)N(C)C)c2ccccc12)C(=O)N1CCOCC1	none
CC(C)Nc1nc(-c2ccccc2CO)c2sccc2n1	none
Cc1ccn2c(NCc3ccccc3)c(-c3cccs3)nc2c1	CHRM4 PAM 20
CCOc1ccc(NC(C(=O)Nc2cccc(C(C)=O)c2)c2ccccc2)cc1 (stereo not drawn)	none
CCOCCc1nnc(NC(=O)c2cc(OC)c(OC)cc2[N+](=O)[O-])s1	none
O=Cc1ccccc1OCCOc1ccccc1C=O	CHRM4 antagonist 27
O=C(NCc1cc([N+](=O)[O-])ccc1O)c1cccc(NS(=O)(=O)c2ccccc2)c1	none
C[N+](C)(C)CCOC(=O)C1(c2ccccc2)CCCC1	M5 antag 99, CHRM4 antagonist 97
COc1cc(OC)c(NC(=O)c2c(-c3ccccc3)noc2C)cc1Cl	CHRM5 PAM 18
CC(=O)Nc1cccc(NC(=O)Cc2cccs2)c1	none
Cc1oc2c(CN3CCOCC3)c(O)ccc2c(=O)c1-c1ccc(Cl)cc1	none
O=C(NNCc1ccccc1)c1ccccn1	none
O=c1cc(-c2ccc(O)cc2)oc2ccc(O)cc12	CHRM4 PAM 42
N#C/C(=N/Nc1ccccc1[N+](=O)[O-])C(N)=S	M5 antag 29
O=c1c2cc(NC(=S)N3CCCC3)ccc2nc2n1CCCCC2	none
Cc1ccc(Sc2ccc(NC(=O)CCN3C(=O)NC4(CCCC4)C3=O)cc2)c(C)c1	none
NC(=O)c1ccsc1NC(=O)COC(=O)CSc1ccc(Cl)cc1	M5 antag 32
CC1(C(=O)NS(=O)(=O)c2cccs2)CCN1C(=O)C1CCCCC1 (stereo not drawn)	none
C[C@@H]1CN([C@@H](C)CO)C(=O)CCCn2nncc2CO[C@H]1CN(C)Cc1ccc(Oc2ccccc2)cc1	CHRM4 antagonist 31
COc1ccc(CN2CCN(C3CCC3)CC2CCO)c(C)c1C (stereo not drawn)	none
O=C(Nc1ccccc1Oc1ccccc1)[C@@H]1O[C@H](CO)[C@H](O)[C@H](O)[C@H]1O	none
CC(=O)c1cccc(NC(=O)c2ccccc2OCc2ccc(F)cc2)c1	M5 antag 32
COc1ccc(S(=O)(=O)N2CCCC2)cc1NC(=O)c1ccccc1F	none
CCN(CC(=O)Nc1ccc(OC)cc1)C(=O)Cc1ccsc1	CHRM4 PAM 22
O=[N+]([O-])c1cc2c(cc1Br)-c1ccccc1C2	none
C[C@H]1CN([C@@H](C)CO)S(=O)(=O)c2ccc(Br)cc2O[C@@H]1CN(C)C(=O)Cc1ccccc1	none
O=C(NCC(c1ccco1)N1CCCC1)c1cccc(NS(=O)(=O)c2ccccc2)c1 (stereo not drawn)	CHRM4 antagonist 74
Cc1nn(C2CCS(=O)(=O)C2)c(C)c1CN(C)C(=O)c1cccc(Cl)c1 (stereo not drawn)	none
Cc1cc(Cl)ccc1OC(C)C(=O)Nc1ccc(C(=O)Nc2ccccc2C(=O)O)cc1 (stereo not drawn)	CHRM4 PAM 23
CSc1ccc(S(=O)(=O)NCC(=O)OCC(=O)N(C)CC(=O)Nc2ccc(F)cc2)cc1[N+](=O)[O-]	none
CCCCOC(=O)/C=C/c1c(C)[nH]c(=O)[nH]c1=O	CHRM4 PAM 22
NC(=O)c1cccc(-c2ccnc3c2CC(C(=O)NCc2ccccc2)O3)c1 (stereo not drawn)	none
CCCCc1cc(=O)oc2cc(OCc3cc(OC)c(OC)c(OC)c3)c(Cl)cc12	CHRM4 PAM 16
